In PubChem BioAssay AID588785 (The Scripps Research Institute Molecular Screening Center, 2011):
Activity calls are given as the source filed them.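 Rule for the calls: active = spectra count ratio compound/DMSO 0.5 or lower for pPAFAH, with at most one off-target serine hydrolase also that low; inactive = ratio above 0.5 for pPAFAH, or two-plus off-targets hit.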

Key:
Assay in all cases: serine hydrolase selectivity in brain membranes, late-stage follow-up, selectivity assay for pPAFAH inhibitor project, biochemical, LC-MS/MS, mouse brain membrane proteome (AID 588785)
[1] = molecular target: Abhd4 (UniProt Q8VD66); details: ABPP-MudPIT FP-biotin spectral counts, at 1 µM, stronger effect = lower value
Abhd4, sequence (Q8VD66 whole entry, looked up): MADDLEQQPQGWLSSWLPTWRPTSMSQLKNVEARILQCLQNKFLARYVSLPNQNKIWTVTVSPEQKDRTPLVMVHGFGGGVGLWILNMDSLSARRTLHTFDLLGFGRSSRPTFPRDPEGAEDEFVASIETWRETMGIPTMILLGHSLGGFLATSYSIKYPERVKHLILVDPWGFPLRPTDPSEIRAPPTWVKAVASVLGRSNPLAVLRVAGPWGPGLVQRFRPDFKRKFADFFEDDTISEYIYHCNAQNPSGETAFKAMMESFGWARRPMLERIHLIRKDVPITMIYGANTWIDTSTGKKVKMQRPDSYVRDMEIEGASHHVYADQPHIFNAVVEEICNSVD
In short: (§1)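 Test system: mouse brain membrane proteome; amount: proteome at 1 mg/mL protein; detection: ABPP-MudPIT LC-MS/MS spectral counting; replication: 3–4 biological replicates; schedule: 30 min 37 °C compound, 2 h 25 °C probe; measure: Compound/DMSO spectral-count ratio per protein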

[2] = test system: Lactb; details: ABPP-MudPIT FP-biotin spectral counts, at 1 µM, stronger effect = lower value
In short: as §1

[3] = molecular target: Prolyl endopeptidase (Mus musculus) (UniProt Q9QUR6); details: ABPP-MudPIT FP-biotin spectral counts, Prep, at 1 µM, stronger effect = lower value
Prolyl endopeptidase (Mus musculus), sequence (Q9QUR6 whole entry, looked up): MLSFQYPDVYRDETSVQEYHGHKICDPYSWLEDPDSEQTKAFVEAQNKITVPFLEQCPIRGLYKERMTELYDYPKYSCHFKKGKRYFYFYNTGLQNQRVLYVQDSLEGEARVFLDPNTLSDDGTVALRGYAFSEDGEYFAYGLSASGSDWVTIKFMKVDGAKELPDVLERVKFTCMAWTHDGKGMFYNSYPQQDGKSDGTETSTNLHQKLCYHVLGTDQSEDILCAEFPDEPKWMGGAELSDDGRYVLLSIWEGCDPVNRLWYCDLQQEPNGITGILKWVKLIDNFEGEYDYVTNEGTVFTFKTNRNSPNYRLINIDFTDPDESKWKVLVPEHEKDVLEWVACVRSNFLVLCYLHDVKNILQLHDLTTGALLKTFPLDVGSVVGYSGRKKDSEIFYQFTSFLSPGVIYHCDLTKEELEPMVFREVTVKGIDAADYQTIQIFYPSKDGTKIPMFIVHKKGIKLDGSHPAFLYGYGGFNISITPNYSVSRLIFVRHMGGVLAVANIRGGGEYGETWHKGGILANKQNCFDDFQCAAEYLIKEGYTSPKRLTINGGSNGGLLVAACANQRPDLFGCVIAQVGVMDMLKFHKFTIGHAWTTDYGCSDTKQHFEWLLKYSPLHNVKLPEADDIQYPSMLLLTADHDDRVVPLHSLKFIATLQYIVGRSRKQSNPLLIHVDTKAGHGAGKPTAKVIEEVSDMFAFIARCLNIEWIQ
In short: as §1

[4] = test system: Dpp9; details: ABPP-MudPIT FP-biotin spectral counts, at 1 µM, stronger effect = lower value
In short: as §1

[5] = test system: Apeh; details: ABPP-MudPIT FP-biotin spectral counts, at 1 µM, stronger effect = lower value
In short: as §1

[6] = test system: Fam108b1; details: ABPP-MudPIT FP-biotin spectral counts, at 1 µM, stronger effect = lower value
In short: as §1

[7] = test system: Tpp2; details: ABPP-MudPIT FP-biotin spectral counts, at 1 µM, stronger effect = lower value
In short: as §1

[8] = test system: Fam108a; details: ABPP-MudPIT FP-biotin spectral counts, at 1 µM, stronger effect = lower value
In short: as §1

[9] = test system: Prcp; details: ABPP-MudPIT FP-biotin spectral counts, at 1 µM, stronger effect = lower value
In short: as §1

[10] = test system: Fam108c1; details: ABPP-MudPIT FP-biotin spectral counts, at 1 µM, stronger effect = lower value
In short: as §1

[11] = test system: Acot2; details: ABPP-MudPIT FP-biotin spectral counts, at 1 µM, stronger effect = lower value
In short: as §1

[12] = molecular target: Monoacylglycerol lipase ABHD6 (Mus musculus) (UniProt Q8R2Y0); details: ABPP-MudPIT FP-biotin spectral counts, at 1 µM, stronger effect = lower value
Monoacylglycerol lipase ABHD6 (Mus musculus), sequence (Q8R2Y0 whole entry, looked up): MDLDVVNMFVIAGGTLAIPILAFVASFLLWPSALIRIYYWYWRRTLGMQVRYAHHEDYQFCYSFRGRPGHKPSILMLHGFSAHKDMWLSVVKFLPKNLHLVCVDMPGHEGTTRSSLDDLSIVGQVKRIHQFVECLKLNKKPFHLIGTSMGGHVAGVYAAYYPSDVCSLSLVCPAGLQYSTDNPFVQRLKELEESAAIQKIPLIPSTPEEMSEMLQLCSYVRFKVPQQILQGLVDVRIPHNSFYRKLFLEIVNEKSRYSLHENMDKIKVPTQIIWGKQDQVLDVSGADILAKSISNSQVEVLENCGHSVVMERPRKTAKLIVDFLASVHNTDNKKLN
In short: as §1

[13] = molecular target: Platelet-activating factor acetylhydrolase (Mus musculus) (UniProt Q60963); details: ABPP-MudPIT FP-biotin spectral counts, Pla2g7 (pPAFAH), at 1 µM, stronger effect = lower value
Platelet-activating factor acetylhydrolase (Mus musculus), sequence (Q60963 whole entry, looked up): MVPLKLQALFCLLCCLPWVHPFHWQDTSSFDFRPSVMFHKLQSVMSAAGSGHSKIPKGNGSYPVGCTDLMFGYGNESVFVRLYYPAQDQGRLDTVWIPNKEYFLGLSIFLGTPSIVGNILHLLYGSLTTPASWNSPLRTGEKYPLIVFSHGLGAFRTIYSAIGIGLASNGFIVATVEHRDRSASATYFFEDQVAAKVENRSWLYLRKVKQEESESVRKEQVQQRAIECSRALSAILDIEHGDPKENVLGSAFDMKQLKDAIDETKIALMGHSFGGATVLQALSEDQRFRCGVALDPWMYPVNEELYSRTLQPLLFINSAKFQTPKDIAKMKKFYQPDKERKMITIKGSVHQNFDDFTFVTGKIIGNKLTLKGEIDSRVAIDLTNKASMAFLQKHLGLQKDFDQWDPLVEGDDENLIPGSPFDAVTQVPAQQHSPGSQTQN
In short: as §1

[14] = test system: Lypla2; details: ABPP-MudPIT FP-biotin spectral counts, at 1 µM, stronger effect = lower value
In short: as §1

[15] = test system: Ache; details: ABPP-MudPIT FP-biotin spectral counts, at 1 µM, stronger effect = lower value
In short: as §1

[16] = test system: Pnpla6; details: ABPP-MudPIT FP-biotin spectral counts, at 1 µM, stronger effect = lower value
In short: as §1

[17] = test system: Pla2g15; details: ABPP-MudPIT FP-biotin spectral counts, at 1 µM, stronger effect = lower value
In short: as §1

[18] = test system: Faah; details: ABPP-MudPIT FP-biotin spectral counts, at 1 µM, stronger effect = lower value
In short: as §1

[19] = test system: Pafah1b2; details: ABPP-MudPIT FP-biotin spectral counts, at 1 µM, stronger effect = lower value
In short: as §1

[20] = test system: Parl; details: ABPP-MudPIT FP-biotin spectral counts, at 1 µM, stronger effect = lower value
In short: as §1

[21] = test system: Es1; details: ABPP-MudPIT FP-biotin spectral counts, at 1 µM, stronger effect = lower value
In short: as §1

[22] = test system: Magl; details: ABPP-MudPIT FP-biotin spectral counts, at 1 µM, stronger effect = lower value
In short: as §1

[23] = test system: Abhd3; details: ABPP-MudPIT FP-biotin spectral counts, at 1 µM, stronger effect = lower value
In short: as §1

[24] = test system: Pnpla8; details: ABPP-MudPIT FP-biotin spectral counts, at 1 µM, stronger effect = lower value
In short: as §1

[25] = test system: Acot3; details: ABPP-MudPIT FP-biotin spectral counts, at 1 µM, stronger effect = lower value
In short: as §1

[26] = test system: Rbbp9; details: ABPP-MudPIT FP-biotin spectral counts, at 1 µM, stronger effect = lower value
In short: as §1

[27] = test system: Nceh1; details: ABPP-MudPIT FP-biotin spectral counts, at 1 µM, stronger effect = lower value
In short: as §1

[28] = test system: Fasn; details: ABPP-MudPIT FP-biotin spectral counts, at 1 µM, stronger effect = lower value
In short: as §1

[29] = test system: Abhd12; details: ABPP-MudPIT FP-biotin spectral counts, at 1 µM, stronger effect = lower value
In short: as §1

[30] = test system: Acot7; details: ABPP-MudPIT FP-biotin spectral counts, at 1 µM, stronger effect = lower value
In short: as §1

[31] = molecular target: Acyl-protein thioesterase 1 (Mus musculus) (UniProt P97823); details: ABPP-MudPIT FP-biotin spectral counts, Lypla1, at 1 µM, stronger effect = lower value
Acyl-protein thioesterase 1 (Mus musculus), sequence (P97823 whole entry, looked up): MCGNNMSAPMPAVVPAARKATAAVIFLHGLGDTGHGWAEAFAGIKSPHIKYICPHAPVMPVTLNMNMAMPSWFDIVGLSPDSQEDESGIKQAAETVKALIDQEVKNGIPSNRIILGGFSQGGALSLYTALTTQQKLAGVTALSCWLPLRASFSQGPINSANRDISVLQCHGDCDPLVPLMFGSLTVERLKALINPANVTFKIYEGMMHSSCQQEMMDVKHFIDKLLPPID
In short: as §1

[32] = molecular target: Palmitoyl-protein thioesterase ABHD10, mitochondrial (Mus musculus) (UniProt Q6PE15); details: ABPP-MudPIT FP-biotin spectral counts, at 1 µM, stronger effect = lower value
Palmitoyl-protein thioesterase ABHD10, mitochondrial (Mus musculus), sequence (Q6PE15 whole entry, looked up): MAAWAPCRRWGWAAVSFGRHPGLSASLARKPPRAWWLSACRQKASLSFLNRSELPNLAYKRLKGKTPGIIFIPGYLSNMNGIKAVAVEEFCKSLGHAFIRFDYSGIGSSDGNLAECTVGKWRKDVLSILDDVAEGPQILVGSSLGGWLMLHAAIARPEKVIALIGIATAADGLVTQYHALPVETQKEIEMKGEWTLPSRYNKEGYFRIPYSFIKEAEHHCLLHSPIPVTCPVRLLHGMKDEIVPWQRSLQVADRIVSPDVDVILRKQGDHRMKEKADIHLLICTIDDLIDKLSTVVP
In short: as §1

[33] = test system: Acot6; details: ABPP-MudPIT FP-biotin spectral counts, at 1 µM, stronger effect = lower value
In short: as §1

[34] = test system: Pafah1b3; details: ABPP-MudPIT FP-biotin spectral counts, at 1 µM, stronger effect = lower value
In short: as §1

[35] = test system: Acot1; details: ABPP-MudPIT FP-biotin spectral counts, at 1 µM, stronger effect = lower value
In short: as §1

[36] = test system: Prepl; details: ABPP-MudPIT FP-biotin spectral counts, at 1 µM, stronger effect = lower value
In short: as §1

[37] = test system: Esd; details: ABPP-MudPIT FP-biotin spectral counts, at 1 µM, stronger effect = lower value
In short: as §1

[38] = test system: Dpp8; details: ABPP-MudPIT FP-biotin spectral counts, at 1 µM, stronger effect = lower value
In short: as §1

[39] = test system: Lyplal1; details: ABPP-MudPIT FP-biotin spectral counts, at 1 µM, stronger effect = lower value
In short: as §1

[40] = test system: Lipe; details: ABPP-MudPIT FP-biotin spectral counts, at 1 µM, stronger effect = lower value
In short: as §1

[41] = test system: Abhd11; details: ABPP-MudPIT FP-biotin spectral counts, at 1 µM, stronger effect = lower value
In short: as §1

[42] = test system: Pme1; details: ABPP-MudPIT FP-biotin spectral counts, at 1 µM, stronger effect = lower value
In short: as §1

[43] = test system: Bat5; details: ABPP-MudPIT FP-biotin spectral counts, at 1 µM, stronger effect = lower value
In short: as §1

Cc1cc(N2CCN(C(=O)Oc3ccc(-c4ccccc4)cn3)CC2)c2ccccc2n1
spectra count ratio compound/DMSO [1]: 1 (inactive)
spectra count ratio compound/DMSO [2]: 0.7 (inactive)
spectra count ratio compound/DMSO [3]: 1.2 (inactive)
spectra count ratio compound/DMSO [4]: 1.1 (inactive)
spectra count ratio compound/DMSO [5]: 0.9 (inactive)
spectra count ratio compound/DMSO [6]: 1.1 (inactive)
spectra count ratio compound/DMSO [7]: 1.2 (inactive)
spectra count ratio compound/DMSO [8]: 0.9 (inactive)
spectra count ratio compound/DMSO [9]: 1 (inactive)
spectra count ratio compound/DMSO [10]: 1 (inactive)
spectra count ratio compound/DMSO [11]: 1.4 (inactive)
spectra count ratio compound/DMSO [12]: 1.1 (inactive)
spectra count ratio compound/DMSO [13]: 0.1
spectra count ratio compound/DMSO [14]: 1.7 (inactive)
spectra count ratio compound/DMSO [15]: 0.9 (inactive)
spectra count ratio compound/DMSO [16]: 0.8 (inactive)
spectra count ratio compound/DMSO [17]: 0.8 (inactive)
spectra count ratio compound/DMSO [18]: 0.8 (inactive)
spectra count ratio compound/DMSO [19]: 0.8 (inactive)
spectra count ratio compound/DMSO [20]: 1.1 (inactive)
spectra count ratio compound/DMSO [21]: 0
spectra count ratio compound/DMSO [22]: 1.3 (inactive)
spectra count ratio compound/DMSO [23]: 1.3 (inactive)
spectra count ratio compound/DMSO [24]: 0.9 (inactive)
spectra count ratio compound/DMSO [25]: 0.8 (inactive)
spectra count ratio compound/DMSO [26]: 1.3 (inactive)
spectra count ratio compound/DMSO [27]: 1.1 (inactive)
spectra count ratio compound/DMSO [28]: 1 (inactive)
spectra count ratio compound/DMSO [29]: 1.1 (inactive)
spectra count ratio compound/DMSO [30]: 0.7 (inactive)
spectra count ratio compound/DMSO [31]: 1.6 (inactive)
spectra count ratio compound/DMSO [32]: 1.5 (inactive)
spectra count ratio compound/DMSO [33]: 1 (inactive)
spectra count ratio compound/DMSO [34]: 0.8 (inactive)
spectra count ratio compound/DMSO [35]: 1 (inactive)
spectra count ratio compound/DMSO [36]: 1.1 (inactive)
spectra count ratio compound/DMSO [37]: 1.2 (inactive)
spectra count ratio compound/DMSO [38]: 0.9 (inactive)
spectra count ratio compound/DMSO [39]: 1.2 (inactive)
spectra count ratio compound/DMSO [40]: 1.3 (inactive)
spectra count ratio compound/DMSO [41]: 1 (inactive)
spectra count ratio compound/DMSO [42]: 1.3 (inactive)
spectra count ratio compound/DMSO [43]: 0.9 (inactive)
